Results reported in ChEMBL document CHEMBL1123799, “Cardiotonic agents. 1. Novel 8-aryl-substituted imidazo[1,2-a]- and -[1,5-a]pyridines and imidazo[1,5-a]pyridinones as potential positive inotropic agents” (J Med Chem, 1987).

What was measured:
Felis catus = organism: Felis catus; experiment: Inotropic activity as dose required to cause 20% positive or negative change in contractile force of papillary muscle from cat; type: functional, Muscle tissue
Procedure, shortened: (§1)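 Papillary muscle (<1 mm diameter, ≥3 mm long) held isometric at 35 °C in bicarbonate saline (pH 7.3-7.5, 95% O2/5% CO2). Muscles under 500 mg/mm² force discarded. Compounds in water added to the bath at 1:1000, with a 15-min wash between doses. Norepinephrine 10 μM added last as internal standard. Force normalized to cross-sectional area (weight/length). Mean of ≥3 determinations.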

Canis familiaris [1] = organism: Canis familiaris; experiment: Electrophysiological activity as concentration causing 20 % increase in the functional refractory period of canine ventricular muscle.; set-up: species or system Canis lupus familiaris, Muscle tissue
Procedure, shortened: (§2)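 Right-ventricle papillary muscle strips (5-6 mm × 1-2 mm) in a 3.5-mL bath, superfused with oxygenated saline at 36 ± 0.5 °C. Diastolic threshold set with 2 ms bipolar stimuli at 4000 ms cycle length. Paced at 4× threshold for 60 min. FRP found at 1000 ms cycle length with a premature S2 after every tenth S1 at shortening intervals. Various concentrations superfused, one compound per strip.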

[2] = Ability to inhibit canine cardiac cAMP phosphodiesterase III
Procedure, shortened: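 Crude enzyme from dog cardiac muscle homogenate, taken by differential centrifugation between 700g and 165000g. Assay at 37 °C with 10^-6 M cAMP plus [3H]cAMP (10^5 cpm/mL), 40 mM Tris pH 8.0, 10 mM MgCl2, 2.5 mM mercaptoethanol, 0.05 mg/mL BSA and 0.1 mg/mL enzyme. AMP and cAMP separated by PEI-cellulose ion-exchange TLC and counted by scintillation. Triplicate, up to 100 μM.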

Mustela putorius furo [3] = organism: Mustela putorius furo; experiment: Inotropic activity as dose required to cause 20% positive or negative change in contractile force of papillary muscle from ferret; type: functional, Muscle tissue; procedure, shortened: as §1
Canis familiaris [4] = organism: Canis familiaris; experiment: Electrophysiological activity as concentration of the drug causing 20 % increase in the functional refractory period of canine ventricular muscle.; set-up: species or system Canis lupus familiaris, Muscle tissue; procedure, shortened: as §2
Mustela putorius furo [5] = organism: Mustela putorius furo; experiment: Inotropic activity as dose required to cause 20% positive or negative change in contractile force of papillary muscle from ferret

Row | SMILES | CF C20 (Felis catus) | FRP C20 (Canis familiaris [1]) | further results
1 | CCOc1ccc(-c2cccn3c(C)ncc23)cc1 | -100 µM | – | –
2 | CCOc1ccc(C2=CCCn3c2cnc3C)cc1 | 20 µM | 30 µM | –
3 | CS(=O)(=O)Nc1ccc(-c2cccn3ccnc23)cc1 | 10 µM | 50 µM | IC50 [2]: > 1000 µM
4 | c1cc(-c2ccc(-n3ccnc3)cc2)c2nccn2c1 | 30 µM | – | IC50 [2]: 220 µM
5 | C1=C(c2ccccc2)c2nccn2CC1 | -15 µM | – | –
6 | Cc1ncc2n1CCC=C2c1ccc(O)cc1 | 30 µM | 100 µM | –
7 | Cc1ncc2c(-c3ccccc3)cccn12 | – | – | CF C20 (Mustela putorius furo [3]): -20 µM
8 | Cc1ncc2n1CCC=C2c1ccccc1 | 10 µM | – | –
9 | Oc1ccc(-c2cccn3ccnc23)cc1 | 15 µM | -18 µM | –
10 | Cc1nccn1-c1ccc(C2=CCCn3c2cnc3C)cc1 | 5 µM | 5 µM | IC50 [2]: 150 µM
11 | Cc1ncc2n1CCC=C2c1ccc(-n2ccnc2)cc1 | 9 µM | 14 µM | –
12 | C1=C(c2ccc(-n3ccnc3)cc2)c2nccn2CC1 | 29 µM | 100 µM | IC50 [2]: 550 µM
13 | Cc1nccn1-c1ccc(-c2cccn3c(C)nc(Br)c23)cc1 | 1 µM | – | FRP C20 (Canis familiaris [4]): 17 µM; IC50 [2]: 30 µM
14 | Cc1ccc(-c2cccn3c(O)ncc23)cc1 | 6 µM | – | –
15 | COC(=O)c1nc(O)n2cccc(-c3ccc(C)cc3)c12 | -40 µM | – | –
16 | COC(=O)c1nc(O)n2cccc(-c3ccc(-n4ccnc4C)cc3)c12 | 30 µM | – | –
17 | CCOC(=O)c1nc(O)n2cccc(-c3ccccc3)c12 | – | – | CF C20 (Mustela putorius furo [5]): -10 µM
18 | CCc1nccn1-c1ccc(C2=CCCn3c2cnc3CC)cc1 | 0.8 µM | 9 µM | –
19 | Cc1ncc2n1CCC=C2c1ccc(NS(C)(=O)=O)cc1 | 2 µM | 10 µM | –
20 | Cc1nccn1-c1ccc(-c2cccn3c(C)ncc23)cc1 | 13 µM | 80 µM | IC50 [2]: 65 µM
21 | Nc1ccc(C2=CCCn3ccnc32)cc1 | -5 µM | – | –
22 | Cc1ncc2n1CCCC2c1ccc(NS(C)(=O)=O)cc1 (configuration not stated) | – | 80 µM | CF C20 (Mustela putorius furo [3]): 0.8 µM
23 | c1ccc(-c2cccn3ccnc23)cc1 | 1 µM | 10 µM | –
24 | Nc1ccc(-c2cccn3ccnc23)cc1 | 15 µM | – | –
25 | CC(=O)Nc1ccc(C2=CCCn3c2cnc3C)cc1 | 10 µM | 40 µM | –
26 | CCCCNC(=O)NC1CCN(c2ncnc3cc(OC)c(OC)cc23)CC1 [BUQUINERAN] | – | – | CF C20 (Mustela putorius furo [3]): 7 µM
27 | CSc1ccc(C(=O)c2[nH]c(=O)[nH]c2C)cc1 [ENOXIMONE] | 3 µM | – | –
